Assay results published in ChEMBL document CHEMBL1145443, “Thiosemicarbazones of formyl benzoic acids as novel potent inhibitors of estrone sulfatase” (J Med Chem, 2007).
Calls of active or inactive are those of the source. The calls are words filed in the database; no cut-off is given here.

T1: Steryl-sulfatase (Homo sapiens, UniProt P08842)
T1 sequence (P08842 whole entry): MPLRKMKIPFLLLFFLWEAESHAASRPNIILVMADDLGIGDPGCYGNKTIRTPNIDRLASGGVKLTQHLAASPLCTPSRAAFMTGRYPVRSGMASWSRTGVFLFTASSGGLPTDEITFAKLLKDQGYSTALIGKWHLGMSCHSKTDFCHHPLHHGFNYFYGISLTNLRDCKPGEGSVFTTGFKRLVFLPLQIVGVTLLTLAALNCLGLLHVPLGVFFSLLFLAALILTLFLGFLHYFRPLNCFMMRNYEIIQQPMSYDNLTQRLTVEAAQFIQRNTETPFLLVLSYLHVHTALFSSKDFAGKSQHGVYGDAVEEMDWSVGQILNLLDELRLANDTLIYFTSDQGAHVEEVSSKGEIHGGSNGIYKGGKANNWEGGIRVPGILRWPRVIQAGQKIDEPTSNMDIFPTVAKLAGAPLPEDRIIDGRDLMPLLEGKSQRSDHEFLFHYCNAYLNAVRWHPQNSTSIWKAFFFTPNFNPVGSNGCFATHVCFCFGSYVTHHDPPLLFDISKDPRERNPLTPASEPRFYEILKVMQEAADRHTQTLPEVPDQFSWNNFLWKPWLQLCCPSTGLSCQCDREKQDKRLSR

T2: Steryl-sulfatase (Homo sapiens) (UniProt P08842)
T2 sequence (whole entry): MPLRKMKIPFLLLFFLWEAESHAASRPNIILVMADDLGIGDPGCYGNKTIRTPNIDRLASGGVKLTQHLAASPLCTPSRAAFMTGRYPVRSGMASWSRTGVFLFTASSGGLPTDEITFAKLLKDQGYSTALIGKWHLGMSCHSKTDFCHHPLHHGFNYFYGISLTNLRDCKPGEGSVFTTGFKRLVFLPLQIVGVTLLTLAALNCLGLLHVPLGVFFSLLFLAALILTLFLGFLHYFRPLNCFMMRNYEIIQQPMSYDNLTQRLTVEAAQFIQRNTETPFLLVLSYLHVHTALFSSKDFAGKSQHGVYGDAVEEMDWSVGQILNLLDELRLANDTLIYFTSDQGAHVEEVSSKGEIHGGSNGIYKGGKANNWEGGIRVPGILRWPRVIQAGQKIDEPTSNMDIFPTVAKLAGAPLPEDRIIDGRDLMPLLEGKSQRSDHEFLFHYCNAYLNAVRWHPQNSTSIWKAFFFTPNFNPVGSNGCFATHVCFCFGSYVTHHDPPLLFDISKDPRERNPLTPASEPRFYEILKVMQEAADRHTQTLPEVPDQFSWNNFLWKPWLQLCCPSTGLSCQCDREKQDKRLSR


Experiments:
HeLa = experiment: Growth inhibition of HeLa cells; assay type: functional, cell-based; conditions: Homo sapiens
[1] = Dissociation constant, pKa of the compound; assay type: physicochemical
Gallus gallus = species: Gallus gallus; experiment: Acute toxicity in chick embryo after 72 to 96 hrs by hen's fertile egg screening test; assay type: organism-based; conditions: chicken, in vivo
Procedure, shortened: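 Fifteen-day-old fertile hen's egg embryos received compound through the air cell. Deaths were scored 72-96 h after treatment, and an LD50 was derived in mg/kg.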

K562 = experiment: Growth inhibition of K562 cells; assay type: functional, cell-based; conditions: Homo sapiens
Steryl-sulfatase = biological target: T1, Steryl-sulfatase; experiment: (§1) Inhibition of Estrone sulfatase in human placental microsome; parameters: species or system Placenta
[2] = biological target: T2, Steryl-sulfatase (Homo sapiens); experiment: as §1; conditions: Placenta
[3] = biological target: Estrone sulfatase (Homo sapiens); experiment: Activity of Estrone sulfatase in human placental microsome; conditions: Placenta

| Molecule | pKa [1] | IC50 (Steryl-sulfatase) [µM] | further results |
| --- | --- | --- | --- |
| O=C(O)c1cc(/C=N/NC(=S)NC2CCCCC2)ccc1O | 4.2 | – | IC50 (HeLa): > 50 µg/mL; Activity (Gallus gallus): > 50 mg/kg; IC50 (K562): > 50 µg/mL |
| O=C(O)c1cccc(/C=N/NC(=S)NC2CCCCC2)c1O | 3.8 | – | IC50 (HeLa): > 50 µg/mL; Activity (Gallus gallus): > 50 mg/kg; IC50 (K562): > 50 µg/mL |
| CCCCCCNC(=S)N/N=C/c1cccc(C(=O)O)c1 | – | 12 | – |
| O=C(O)c1cccc(/C=N/NC(=S)NC2CCCCC2)c1 | 5.4 | – | – |
| S=C(N/N=C/c1cccc(-c2nnn[nH]2)c1)NC1CCCCC1 | 5.2 | – | – |
| COc1ccc(/C=N/NC(=S)NC2CCCCC2)c(C(=O)O)c1OC | – | > 100 | – |
| O=C(N/N=C/c1cccc(C(=O)O)c1)NC1CCCCC1 | – | > 100 | – |
| CCCCNC(=S)N/N=C/c1cccc(C(=O)O)c1 | – | 58 | – |
| Oc1ccccc1/C=N/NC(=S)NC1CCCCC1 | 9.8 | – | – |
| O=C(O)c1ccccc1/C=N/NC(=S)NC1CCCCC1 | 6.4 | – | – |
| Oc1cccc(/C=N/NC(=S)NC2CCCCC2)c1 | 10.2 | – | – |
| CCCCNC(=S)N/N=C/c1ccccc1C(=O)O | – | – | Activity [2]: inactive |
| O=C(O)c1ccccc1/C=N/NC(=S)Nc1ccccc1 | – | > 100 | – |
| COc1cccc(/C=N/NC(=S)NC2CCCCC2)c1C(=O)O | – | > 100 | – |
| CCCCCCNC(=S)N/N=C/c1ccccc1C(=O)O | – | – | Activity [2]: inactive |
| Cc1ccc(/C=N/NC(=S)NC2CCCCC2)c(C(=O)O)c1O | 4.3 | – | – |
| COc1c2c(c(O)c3c1C(=O)c1c(cc(O)c(C)c1O)C3=O)-c1c(cc(/C=N/NC(=S)NC3CCCCC3)c(C(=O)O)c1O)CC2 [MHL CYCLOHEXYLTHIOSEMICARBAZONE] | – | – | IC50 (HeLa): > 50 µg/mL; Activity (Gallus gallus): > 50 mg/kg; IC50 (K562): > 50 µg/mL |
| OB(O)c1ccccc1/C=N/NC(=S)NC1CCCCC1 | 7.7 | > 100 | – |
| C/C(=N\NC(=S)NC1CCCCC1)c1ccccc1C(=O)O | – | > 100 | – |
| O=C(O)c1ccc(O)c(/C=N/NC(=S)NC2CCCCC2)c1 | 5.8 | – | IC50 (HeLa): > 50 µg/mL; Activity (Gallus gallus): > 100 mg/kg; IC50 (K562): > 50 µg/mL |
| COc1c(C)ccc(/C=N/NC(=S)NC2CCCCC2)c1C(=O)O | – | > 100 | – |
| O=C(O)c1ccccc1/C=N/NC(=S)NC1CC1 | – | > 100 | – |
| Steryl-sulfatase (Homo sapiens), P08842 (protein) MPLRKMKIPFLLLFFLWEAESHAASRPNIILVMADDLGIGDPGCYGNKTIRTPNIDRLASGGVKLTQHLAASPLCTPSRAAFMTGRYPVRSGMASWSRTGVFLFTASSGGLPTDEITFAKLLKDQGYSTALIGKWHLGMSCHSKTDFCHHPLHHGFNYFYGISLTNLRDCKPGEGSVFTTGFKRLVFLPLQIVGVTLLTLAALNCLGLLHVPLGVFFSLLFLAALILTLFLGFLHYFRPLNCFMMRNYEIIQQPMSYDNLTQRLTVEAAQFIQRNTETPFLLVLSYLHVHTALFSSKDFAGKSQHGVYGDAVEEMDWSVGQILNLLDELRLANDTLIYFTSDQGAHVEEVSSKGEIHGGSNGIYKGGKANNWEGGIRVPGILRWPRVIQAGQKIDEPTSNMDIFPTVAKLAGAPLPEDRIIDGRDLMPLLEGKSQRSDHEFLFHYCNAYLNAVRWHPQNSTSIWKAFFFTPNFNPVGSNGCFATHVCFCFGSYVTHHDPPLLFDISKDPRERNPLTPASEPRFYEILKVMQEAADRHTQTLPEVPDQFSWNNFLWKPWLQLCCPSTGLSCQCDREKQDKRLSR | – | – | Km [3]: 27 µM |
